Test results as given in ChEMBL document CHEMBL4732044, “Discovery of a promising agent IQZ23 for the treatment of obesity and related metabolic disorders” (Eur J Med Chem, 2020).
Converted amounts (≈) assume the structure as drawn. The source made the active and inactive calls. The calls are words filed in the database; no cut-off is given here.

Experiments:
[1] = test system: 3T3-L1; assay: Lipid lowering activity in mouse 3T3-L1 cells assessed as reduction in adipogenic cocktail-induced triglyceride levels incubated for 6 days by GPO-POD assay; type: functional, cell-based; conditions: for Activity: dose 1-5 µM, time 6.0 day; for EC50: 3T3-L1, 144 h
Outline: (§1)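 Confluent 3T3-L1 cells were treated from day 0 in cocktail (IBMX, dexamethasone, insulin) for 3 days, then re-dosed in insulin medium for 3 more days. For dose–response, concentrations were 0–10 µM (0.01, 0.1, 0.3, 1, 3, 10). On day 6, cells were lysed in 0.2% Triton X-100 and TG was measured by GPO-POD and normalized to BCA protein as % of control. EC50 was fitted from the dose–response. N = 4.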

[2] = test system: 3T3-L1; assay: Lipid lowering activity in mouse 3T3-L1 cells assessed as reduction in adipogenic cocktail-induced triglyceride levels at 1 to 5 uM incubated for 6 days by GPO-POD assay relative to control; type: functional; conditions: dose 1-5 µM, time 6.0 day; outline: as §1
[3] = test system: 3T3-L1; assay: Activation of AMPK pathway in mouse 3T3-L1 cells assessed as increase in number of mitochondria copy at 2 uM after 24 hrs in presence of compound C by mito-tracker staining based Confocal microscopic method
Outline: (§2)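 3T3-L1 cells grown in DMEM with 10% FBS at 37 °C and 5% CO2. After treatment, cells were stained for 30 min at 37 °C in the dark with 1 µM Mito-Tracker plus Hoechst 33342 (1:1000) and imaged by confocal microscopy (excitation 633 and 405 nm). Mitochondrial copy number was also taken as the mtDNA/nDNA ratio by PCR (cytochrome C versus 18S rRNA).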

[4] = test system: 3T3-L1; assay: Activation of AMPK pathway in mouse 3T3-L1 cells assessed as increase in number of mitochondria copy at 2 uM after 24 hrs by mito-tracker staining based Confocal microscopic method; conditions: filed as activator; outline: as §2
[5] = test system: 3T3-L1; assay: Lipid lowering activity in mouse 3T3-L1 cells assessed as adipogenic cocktail-induced triglyceride levels at 1 uM incubated for 6 days by GPO-POD assay relative to control; type: functional; conditions: time 6 day; outline: as §1
[6] = test system: 3T3-L1; assay: Lipid lowering activity in mouse 3T3-L1 cells assessed as reduction in adipogenic cocktail-induced triglyceride levels at 1 uM incubated for 6 days by GPO-POD assay relative to control; type: functional; set-up: scale not given: the % may be the effect or the level left; conditions: time 6 day; outline: as §1
[7] = Aqueous solubility in PBS buffer at pH 7.4 after 24 hrs; type: physicochemical
[8] = test system: 3T3-L1; assay: Inhibition of mouse 3T3-L1 cells adipocyte differentiation assessed as reduction in adipogenic cocktail-induced C/EBPbeta mRNA expression after 24 hrs by RT-qPCR analysis; type: functional, cell-based; conditions: dose 0.01-1 µM
Outline: (§3)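 Confluent 3T3-L1 preadipocytes received differentiation cocktail (0.5 mM IBMX, 100 ng/mL dexamethasone, 2 µg/mL insulin) with compound (0.01–1 µM; metformin 1 mM) for 24 h. mRNA was measured by SYBR Green RT-qPCR (30 cycles), normalized to β-actin, with the differentiated control set to 1. N = 4 independent experiments.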

[9] = Stability in Sprague-Dawley rat liver microsomes assessed as remaining compound […] up to 60 mins in presence of NADPH by LC-MS/MS analysis; type: ADME, Microsome; conditions: read-out: Stabilty
[10] = Stability in Sprague-Dawley rat liver microsomes assessed as rate constant […] up to 60 mins in presence of NADPH by LC-MS/MS analysis; type: ADME, Microsome
[11] = test system: 3T3-L1; assay: Activation of AMPK pathway in adipogenic cocktail-induced mouse 3T3-L1 cells assessed as increase in phosphorylation AMPKalpha at Thr172 residue at 0.01 to 1 uM after 24 hrs by Western blot analysis; type: cell-based; conditions: filed as activator, dose 0.01-1 µM
Outline: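 Confluent 3T3-L1 pre-adipocytes exposed to adipogenic cocktail for 24 h with or without compound (0, 0.01, 0.1, 1 µM); DMSO vehicle. Lysates analysed by SDS-PAGE/Western blot for pAMPKα (Thr-172), normalized to actin, Ctrl set as 1. N = 4 independent experiments.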

[12] = Intrinsic clearance in Sprague-Dawley rat liver microsomes assessed as rate constant […] up to 60 mins in presence of NADPH by LC-MS/MS analysis; type: ADME, Microsome; conditions: read-out: CLH
[13] = test system: 3T3-L1; assay: Cytotoxicity against mouse 3T3-L1 cells assessed as change in LDH releasing level at 5 uM after 6 days by LDH releasing assay; type: cell-based; conditions: 3t3-l1, 144 h, time 6 day
Outline: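 Differentiating 3T3-L1 cells were treated at 5 µM for 6 days. Plates were centrifuged and LDH activity in the supernatant was read at 490 nm. Release was expressed as fold = (treated − blank)/(control − blank), with untreated cells as blank and vehicle-differentiated control set to 1.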

[14] = test system: 3T3-L1; assay: Inhibition of mouse 3T3-L1 cells adipocyte differentiation assessed as reduction in adipogenic cocktail-induced C/EBPalpha mRNA expression after 24 hrs by RT-qPCR analysis; type: functional, cell-based; conditions: dose 0.01-1 µM; outline: as §3
[15] = test system: 3T3-L1; assay: Inhibition of mouse 3T3-L1 cells adipocyte differentiation assessed as reduction in adipogenic cocktail-induced PPARgamma mRNA expression after 24 hrs by RT-qPCR analysis; type: functional, cell-based; conditions: dose 0.01-1 µM; outline: as §3
[16] = test system: 3T3-L1; assay: Lipid lowering activity in mouse 3T3-L1 cells assessed as reduction in adipogenic cocktail-induced triglyceride levels at 1 uM incubated for 6 days by Oil-red O staining based assay; type: functional, cell-based; conditions: time 6.0 day
Outline: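 Differentiating 3T3-L1 cells were treated at 1 µM for 6 days, then washed with PBS and fixed in 4% formaldehyde for 1 h. Cells were stained with 0.3% Oil Red O for 30 min at room temperature in the dark and imaged at ×200.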

[17] = Half life in Sprague-Dawley rat liver microsomes assessed as rate constant […] up to 60 mins in presence of NADPH by LC-MS/MS analysis; type: ADME, Microsome
[18] = test system: 3T3-L1; assay: Inhibition of mouse 3T3-L1 cells adipocyte differentiation assessed as reduction in adipogenic cocktail-induced C/EBPdelta mRNA expression after 24 hrs by RT-qPCR analysis; type: functional, cell-based; conditions: dose 0.01-1 µM; outline: as §3

For `CN(C)CCSc1nc(-c2[nH]c3ccccc3c2C=O)nc2ccccc12`, the Activity [1] was “Dose-dependent effect”.

With `Cc1c(-c2nc(NCCCCN3CCCC3)c3ccccc3n2)sc2ccccc12` the Activity [1] was “Dose-dependent effect” and the Activity [2] was “Active”.

With `Cc1c(-c2nc(OCCCN(C)C)c3ccccc3n2)oc2ccccc12` the Activity [1] was “Dose-dependent effect” and the Activity [2] was “Active”.

In the case of `CN(C)CCCCOc1nc(-c2[nH]c3ccccc3c2C=O)nc2ccccc12`, the Activity [1] is reported as “Dose-dependent effect”.

For `NC(=O)c1ncn([C@@H]2O[C@H](CO)[C@@H](O)[C@H]2O)c1N`, the Activity [3] was “inactive” and the Activity [4] was “Active”.

For `Cc1c(-c2nc(OCCCN3CCCC3)c3ccccc3n2)oc2ccccc12`, the Activity [1] was “Dose-dependent effect” and the Activity [2] was “Active”.

With `Cc1c(-c2nc(NCCN3CCCC3)c3ccccc3n2)sc2ccccc12` the Activity [1] was “Dose-dependent effect” and the Activity [2] was “Active”.

With `Cc1c(-c2nc(NCCN(C)C)c3ccccc3n2)sc2ccccc12` the Activity [1] was “Dose-dependent effect” and the Activity [2] was “Active”.

In the case of `O=Cc1c(-c2nc(NCCN3CCCC3)c3ccccc3n2)oc2ccccc12`, the Activity [1] is reported as “Dose-dependent effect”.

In the case of `CN(C)CCCNc1nc(-c2c(C=O)c3ccccc3n2Cc2ccccc2)nc2ccccc12`, the Activity [1] is reported as “Dose-dependent effect” and the Activity [5] is reported as 57.1%.

For `COc1ccc2[nH]c(-c3nc(NCCCN(C)C)c4ccccc4n3)c(C=O)c2c1`, the Activity [1] was “Dose-dependent effect”.

In the case of `CN(C)CCOc1nc(-c2[nH]c3ccccc3c2C=O)nc2ccccc12`, the Activity [1] is reported as “Dose-dependent effect”.

With `CCN(CC)CCNc1nc(-c2[nH]c3ccccc3c2C)nc2ccccc12` the Activity [1] was “Dose-dependent effect” and the Activity [2] was “Active”.

With `O=Cc1c(-c2nc(OCCCN3CCCC3)c3ccccc3n2)[nH]c2ccccc12` the Activity [1] was “Dose-dependent effect”.

With `Cc1c(-c2nc(OCCCCN(C)C)c3ccccc3n2)oc2ccccc12` the Activity [1] was “Dose-dependent effect” and the Activity [2] was “Active”.

With `COc1ccc2[nH]c(-c3nc(NCCN(C)C)c4ccccc4n3)c(C=O)c2c1` the Activity [1] was “Dose-dependent effect”.

With `CCN(CC)CCCCNc1nc(-c2[nH]c3ccccc3c2C=O)nc2ccccc12` the Activity [1] was “Dose-dependent effect”.

With `O=Cc1c(-c2nc(NCCCN3CCCC3)c3ccccc3n2)oc2ccccc12` the Activity [1] was “Dose-dependent effect” and the Activity [5] was 88.7%.

With `O=Cc1c(-c2nc(NCCCN3CCCC3)c3ccccc3n2)[nH]c2ccccc12` the Activity [1] was “Dose-dependent effect” and the Activity [5] was 34.9%.

With `CN(C)CCCNc1nc(-c2c(C=O)c3ccccc3n2C)nc2ccccc12` the Activity [1] was “Dose-dependent effect” and the Activity [5] was 70.4%.

For `CCN(CC)CCCCNc1nc(-c2[nH]c3ccc(OC)cc3c2C=O)nc2ccccc12`, the EC50 [1] was 0.92 µM, the Activity [1] was “Dose-dependent effect” and the Activity [6] was “>=50%”. The solubility at 24 h [7] was 0.0659 mg/mL (≈ 148 µM), the inhibition [8] was “Dose-dependent effect” and the remaining at 1 h [9] was 84%. For the same molecule, the k el at 1 h [10] was 4.5e-05 s⁻¹, the Activity [11] was “Active” and the microsomal CLint [12] was 2.7 µL/min/mg. The Activity [13] was “Non-Toxic”, the inhibition [14] was “Dose-dependent effect” and the inhibition [15] was “Dose-dependent effect”. For the same molecule, the Activity [16] was “Active”, the half-life [17] was 4.28 h and the inhibition [18] was “Dose-dependent effect”.

With `Cc1c(-c2nc(NCCCCN(C)C)c3ccccc3n2)[nH]c2ccccc12` the Activity [1] was “Dose-dependent effect” and the Activity [2] was “Active”.

In the case of `CN(C)CCCCNc1nc(-c2oc3ccccc3c2C=O)nc2ccccc12`, the Activity [1] is reported as “Dose-dependent effect”.

In the case of `CN(C)CCNc1nc(-c2oc3ccccc3c2C=O)nc2ccccc12`, the Activity [1] is reported as “Dose-dependent effect”.

For `CN(C)CCCNc1nc(-c2oc3ccccc3c2C=O)nc2ccccc12`, the Activity [1] was “Dose-dependent effect”.

With `COc1ccc2[nH]c(-c3nc(NCCCN4CCCC4)c4ccccc4n3)c(C=O)c2c1` the Activity [1] was “Dose-dependent effect”.

In the case of `Cc1c(-c2nc(OCCN(C)C)c3ccccc3n2)oc2ccccc12`, the Activity [1] is reported as “Dose-dependent effect” and the Activity [2] is reported as “Active”.

For `Cc1c(-c2nc(NCCN3CCCC3)c3ccccc3n2)[nH]c2ccccc12`, the Activity [1] was “Dose-dependent effect” and the Activity [2] was “Active”.

For `O=Cc1c(-c2nc(OCCN3CCCC3)c3ccccc3n2)[nH]c2ccccc12`, the Activity [1] was “Dose-dependent effect”.

In the case of `Cc1c(-c2nc(NCCCN(C)C)c3ccccc3n2)sc2ccccc12`, the Activity [1] is reported as “Dose-dependent effect” and the Activity [2] is reported as “Active”.

With `CCN(CC)CCSc1nc(-c2[nH]c3ccccc3c2C=O)nc2ccccc12` the Activity [1] was “Dose-dependent effect”.

In the case of `COc1ccc2[nH]c(-c3nc(NCCN4CCCC4)c4ccccc4n3)c(C=O)c2c1`, the EC50 [1] is reported as 0.31 µM, the Activity [1] is reported as “Dose-dependent effect” and the Activity [6] is reported as “>=50%”. The solubility at 24 h [7] was 0.0564 mg/mL (≈ 136 µM), the inhibition [8] was “Dose-dependent effect” and the remaining at 1 h [9] was 66.6%. The k el at 1 h [10] was 0.00011 s⁻¹, the Activity [11] was “Active” and the microsomal CLint [12] was 6.6 µL/min/mg. For the same molecule, the Activity [13] was “Non-Toxic”, the inhibition [14] was “Dose-dependent effect” and the inhibition [15] was “Dose-dependent effect”. For the same molecule, the Activity [16] was “Active”, the half-life [17] was 1.75 h and the inhibition [18] was “Dose-dependent effect”.

For `O=Cc1c(-c2nc(NCCCCN3CCCC3)c3ccccc3n2)[nH]c2ccccc12`, the EC50 [1] was 0.51 µM, the Activity [1] was “Dose-dependent effect” and the Activity [6] was “>=50%”. For the same molecule, the solubility at 24 h [7] was 0.0151 mg/mL (≈ 36.5 µM), the inhibition [8] was “Dose-dependent effect” and the remaining at 1 h [9] was 83.9%. The k el at 1 h [10] was 4.67e-05 s⁻¹, the Activity [11] was “Active” and the microsomal CLint [12] was 2.8 µL/min/mg. The Activity [13] was “Non-Toxic”, the inhibition [14] was “Dose-dependent effect” and the inhibition [15] was “Dose-dependent effect”. For the same molecule, the Activity [16] was “Active”, the half-life [17] was 4.13 h and the inhibition [18] was “Dose-dependent effect”.

For `CN(C)CCCOc1nc(-c2[nH]c3ccccc3c2C=O)nc2ccccc12`, the Activity [1] was “Dose-dependent effect”.

With `Cc1c(-c2nc(OCCN3CCCC3)c3ccccc3n2)oc2ccccc12` the Activity [1] was “Dose-dependent effect” and the Activity [2] was “Active”.

For `Cc1c(-c2nc(NCCCN3CCCC3)c3ccccc3n2)sc2ccccc12`, the Activity [1] was “Dose-dependent effect” and the Activity [2] was “Active”.

For `Cc1c(-c2nc(NCCCN(C)C)c3ccccc3n2)[nH]c2ccccc12`, the Activity [1] was “Dose-dependent effect” and the Activity [2] was “Active”.

For `Cc1c(-c2nc(NCCN(C)C)c3ccccc3n2)[nH]c2ccccc12`, the Activity [1] was “Dose-dependent effect” and the Activity [2] was “Active”.

With `Cc1c(-c2nc(NCCCN3CCCC3)c3ccccc3n2)[nH]c2ccccc12` the Activity [1] was “Dose-dependent effect” and the Activity [2] was “Active”.

For `CCN(CC)CCCCNc1nc(-c2[nH]c3ccccc3c2C)nc2ccccc12`, the Activity [1] was “Dose-dependent effect” and the Activity [2] was “Active”.
